Experimental data reported in ChEMBL document CHEMBL4196125, “Identification of N-Benzyl 3,5-Dinitrobenzamides Derived from PBTZ169 as Antitubercular Agents” (ACS Med Chem Lett, 2018).
Converted amounts (≈) assume the structure as drawn. The source made the active and inactive calls. No cut-off for these calls is given here.

Tests used:
[1] = tested on: Mycobacterium tuberculosis; assay: Antitubercular activity against drug-sensitive Mycobacterium tuberculosis H37Rv ATCC 27294 measured after 7 days by microplate alamar blue assay; type: functional; conditions: for MIC90: H37Rv ATCC 27294, 168 h
In short: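 Microplate Alamar Blue Assay against strain H37Rv ATCC27294. MIC is the lowest concentration giving more than 90% reduction in fluorescence relative to the mean of replicate bacterium-only controls.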

Mus musculus = assay: Acute toxicity in mouse assessed as survival at 500 mg/kg, po administered as single dose measured for 7 days; type: organism-based; conditions: in vivo, 168 h
[2] = Tmax in mouse at 50 mg/kg, po administered as single dose; type: ADME, organism-based; conditions: in vivo
In short: (§1)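 Mice (n = 3) received one oral 50 mg/kg dose; plasma levels were followed to derive T1/2 (h), Tmax (h), Cmax (ng/mL) and AUC0-∞ (h·ng/mL).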

[3] = Half life in mouse at 50 mg/kg, po administered as single dose; type: ADME, organism-based; conditions: in vivo; in short: as §1
[4] = Cmax in mouse at 50 mg/kg, po administered as single dose; type: ADME, organism-based; set-up: dose 50 mg/kg, route oral; conditions: in vivo; in short: as §1
[5] = AUC (0 to infinity) in mouse at 50 mg/kg, po administered as single dose; type: ADME, organism-based; set-up: dose 50 mg/kg, route oral, time infinity; conditions: in vivo; in short: as §1

Compound	MIC90 [1]	other results
CC(C)N1CCN(c2ccc(CNC(=O)c3cc([N+](=O)[O-])cc(C(F)(F)F)c3)cc2)CC1	8 µg/mL (≈ 17.8 µM)	–
CC(C)N1CCN(c2ccc(CNC(=O)c3cc([N+](=O)[O-])cc([N+](=O)[O-])c3)cc2)CC1	4 µg/mL (≈ 9.36 µM)	–
CN1CCN(c2ccc(CNC(=O)c3cc([N+](=O)[O-])cc(C(F)(F)F)c3)cc2)CC1	> 8 µg/mL	–
O=C(NCc1ccc(N2CCSCC2)cc1)c1cc([N+](=O)[O-])cc([N+](=O)[O-])c1	0.0625 µg/mL (≈ 0.155 µM)	Activity (Mus musculus): Non-Toxic; Tmax [2]: 2.75 h; half-life [3]: 3.3 h; Cmax [4]: 19 ng/mL; AUC(0-inf) [5]: 41.1 ng·h/mL
O=C(NCc1ccc(N2CCN(c3ccccn3)CC2)cc1)c1cc([N+](=O)[O-])cc([N+](=O)[O-])c1	1 µg/mL (≈ 2.16 µM)	–
O=C(NCc1ccc(N2CCOCC2)cc1)c1cc([N+](=O)[O-])cc(C(F)(F)F)c1	> 8 µg/mL	–
O=C(NCc1ccc(N2CCSCC2)cc1)c1cc([N+](=O)[O-])cc(C(F)(F)F)c1	0.125 µg/mL (≈ 0.294 µM)	–
O=C(NCc1ccc(N2CCC(Oc3ccc(OC(F)(F)F)cc3)CC2)cc1)c1cc([N+](=O)[O-])cc(C(F)(F)F)c1	2 µg/mL (≈ 3.43 µM)	–
O=C(NCc1ccc(N2CCC(c3ccc(OC(F)(F)F)cc3)CC2)cc1)c1cc([N+](=O)[O-])cc(C(F)(F)F)c1	0.5 µg/mL (≈ 0.881 µM)	–
O=C(NCc1ccc(N2CCN(c3ccc(F)cc3)CC2)cc1)c1cc([N+](=O)[O-])cc([N+](=O)[O-])c1	0.0625 µg/mL (≈ 0.13 µM)	Activity (Mus musculus): Non-Toxic; Tmax [2]: 1.08 h; half-life [3]: 13.6 h; Cmax [4]: 15 ng/mL; AUC(0-inf) [5]: 219 ng·h/mL
NNC(=O)c1ccncc1 [ISONIAZID]	0.0781 µg/mL (≈ 0.569 µM)	–
O=C(NCc1ccc(N2CC3CCCCC3C2)cc1)c1cc([N+](=O)[O-])cc([N+](=O)[O-])c1 (stereo not drawn)	0.0625 µg/mL (≈ 0.147 µM)	Activity (Mus musculus): Non-Toxic
CN1CCN(c2ccc(CNC(=O)c3cc([N+](=O)[O-])cc([N+](=O)[O-])c3)cc2)CC1	4 µg/mL (≈ 10 µM)	–
O=C(NCc1ccc(N2CCN(c3ccc(F)cc3)CC2)cc1)c1cc([N+](=O)[O-])cc(C(F)(F)F)c1	0.5 µg/mL (≈ 0.995 µM)	–
O=C(NCc1ccc(N2CCC(C(F)(F)F)CC2)cc1)c1cc([N+](=O)[O-])cc(C(F)(F)F)c1	0.0625 µg/mL (≈ 0.131 µM)	–
O=C(NCc1ccc(N2CCCCC2)cc1)c1cc([N+](=O)[O-])cc(C(F)(F)F)c1	0.25 µg/mL (≈ 0.614 µM)	–

Compound	MIC90 [1]	other results
CO[C@H]1/C=C/O[C@@]2(C)Oc3c(C)c(O)c4c(O)c(c(/C=N/N5CCN(C)CC5)c(O)c4c3C2=O)NC(=O)/C(C)=C\C=C\[C@H](C)[C@H](O)[C@@H](C)[C@@H](O)[C@@H](C)[C@H](OC(C)=O)[C@@H]1C [RIFAMPIN]	0.0781 µg/mL (≈ 0.0949 µM)	–
O=C(NCc1ccc(N2CCCCC2)cc1)c1cc([N+](=O)[O-])cc([N+](=O)[O-])c1	2 µg/mL (≈ 5.2 µM)	–
O=C(NCCNc1ccc(Br)cc1)c1cc([N+](=O)[O-])cc(C(F)(F)F)c1	–	Activity [1]: Active
O=c1nc(N2CCN(CC3CCCCC3)CC2)sc2c([N+](=O)[O-])cc(C(F)(F)F)cc12 [MACOZINONE]	0.0625 µg/mL (≈ 0.137 µM)	–
O=C(NCc1ccc(N2CC3CCCCC3C2)cc1)c1cc([N+](=O)[O-])cc(C(F)(F)F)c1 (stereo not drawn)	0.5 µg/mL (≈ 1.12 µM)	–
COc1ccc(OCCNC(=O)c2cc([N+](=O)[O-])cc(C(F)(F)F)c2)cc1	1 µg/mL (≈ 2.6 µM)	–
O=C(NCc1ccc(N2CCN(c3ccccn3)CC2)cc1)c1cc([N+](=O)[O-])cc(C(F)(F)F)c1	1 µg/mL (≈ 2.06 µM)	–
O=C(NCc1ccc(N2CCN(c3ccncc3)CC2)cc1)c1cc([N+](=O)[O-])cc(C(F)(F)F)c1	8 µg/mL (≈ 16.5 µM)	–
O=C(NCc1ccc(N2CCC(Oc3ccc(OC(F)(F)F)cc3)CC2)cc1)c1cc([N+](=O)[O-])cc([N+](=O)[O-])c1	0.5 µg/mL (≈ 0.892 µM)	–
O=C(NCCNc1ccc([N+](=O)[O-])cc1)c1cc([N+](=O)[O-])cc(C(F)(F)F)c1	–	Activity [1]: Active
O=C(NCc1ccc(N2CCC(C(F)(F)F)CC2)cc1)c1cc([N+](=O)[O-])cc([N+](=O)[O-])c1	0.0625 µg/mL (≈ 0.138 µM)	Activity (Mus musculus): Non-Toxic; Tmax [2]: 0.92 h; half-life [3]: 3.63 h; Cmax [4]: 1720 ng/mL; AUC(0-inf) [5]: 5600 ng·h/mL
O=C(NCc1ccc(N2CCN(c3ccncc3)CC2)cc1)c1cc([N+](=O)[O-])cc([N+](=O)[O-])c1	2 µg/mL (≈ 4.32 µM)	–
O=C(NCCN1CCN(c2ccccc2)CC1)c1cc([N+](=O)[O-])cc(C(F)(F)F)c1	–	Activity [1]: Active
O=C(NCCN1CCN(CC2CCCCC2)CC1)c1cc([N+](=O)[O-])cc(C(F)(F)F)c1	0.0781 to 4 µg/mL (≈ 0.177 to 9.04 µM)	–
O=C(NCc1ccc(N2CCC(c3ccc(OC(F)(F)F)cc3)CC2)cc1)c1cc([N+](=O)[O-])cc([N+](=O)[O-])c1	0.0625 µg/mL (≈ 0.115 µM)	Activity (Mus musculus): Non-Toxic; Tmax [2]: 0.83 h; half-life [3]: 5.52 h; Cmax [4]: 366 ng/mL; AUC(0-inf) [5]: 3260 ng·h/mL
O=C(NCc1ccc(N2CCOCC2)cc1)c1cc([N+](=O)[O-])cc([N+](=O)[O-])c1	> 8 µg/mL	–
